Results published in ChEMBL document CHEMBL2417418, “Synthesis and evaluation of novel 3-(3,5-dimethylbenzyl)uracil analogs as potential anti-HIV-1 agents” (Bioorg Med Chem, 2013).

Assays:
[1] = Cytotoxicity against human MT4 cells after 4 days by MTT assay; format: cell-based
Outline: (§1)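 Mock-infected MT-4 cells (1 ×10^5 cells/mL, RPMI 1640 + 10% heat-inactivated FBS) cultured with various compound concentrations in parallel with the antiviral assay, 4 days at 37 °C, 5% CO2. Viability read by MTT. CC50 is the concentration cutting uninfected-cell viability by 50%.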

[2] = tested on: Human immunodeficiency virus 1; experiment: Antiviral activity against HIV1 3B infected in human MT4 cells assessed as protection against viral-induced cytopathogenicity after 4 days by MTT assay; format: functional, organism-based; conditions: Human immunodeficiency virus 1, 3B, MT4, 96 h
[3] = Selectivity index, ratio of CC50 for human MT4 cells to EC50 for HIV1 3B; format: toxicity, cell-based; conditions: read-out: Ratio CC50/EC50
Outline: (§2)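 SI computed as CC50/EC50. Both values come from parallel MTT readings after 4 days at 37 °C. CC50 is from mock-infected MT-4 cells; EC50 is from MT-4 cells infected with HIV-1 IIIB at MOI 0.1, as 50% protection from cytopathogenicity.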

[4] = Cytotoxicity against human MT4 cells; format: cell-based; outline: as §1
[5] = tested on: Human immunodeficiency virus 1; experiment: Antiviral activity against HIV1 infected in human MT4 cells; format: functional, organism-based; conditions: Human immunodeficiency virus 1, MT4
[6] = Selectivity index, ratio of CC50 for human MT4 cells to EC50 for HIV1; format: toxicity, cell-based; conditions: read-out: Ratio CC50/EC50; outline: as §2

SMILES	CC50 at 96 h [1] [µM]	EC50 [2] [µM]	selectivity ratio [3]	CC50 [4] [µM]	EC50 [5] [nM]	selectivity ratio [6]
Cc1cc(C)cc(Cn2c(=O)cc(N3CCCC3)n(Cc3ccccc3)c2=O)c1	31	> 31	–	–	–	–
Cc1cc(C)cc(Cn2c(=O)cc(N3CCCCC3)n(Cc3ccccc3)c2=O)c1	47	> 47	–	–	–	–
CC(=O)Nc1cc(=O)n(Cc2cc(C)cc(C)c2)c(=O)n1Cc1ccccc1	> 100	> 100	–	–	–	–
Cc1cc(C)cc(Cn2c(=O)cc(N=[N+]=[N-])n(CC#N)c2=O)c1	60	3.5	–	–	–	–
Cc1cc(C)cc(Cn2c(=O)cc(NC3CC3)n(Cc3ccccc3)c2=O)c1	> 100	> 100	–	–	–	–
CNc1cc(=O)n(Cc2cc(C)cc(C)c2)c(=O)n1Cc1ccccc1	65	7	9	–	–	–
Cc1cc(C)cc(Cn2c(=O)cc(N(C)C)n(Cc3ccccc3)c2=O)c1	48	> 48	–	–	–	–
Cc1cc(C)cc(Cn2c(=O)cc(N)n(CC#N)c2=O)c1	> 100	> 100	–	–	–	–
Cc1cc(C)cc(Cn2c(=O)cc(N=[N+]=[N-])n(Cc3ccccn3)c2=O)c1	> 100	0.22	> 457	–	–	–
Cc1cc(C)cc(Cn2c(=O)cc(N3CCNCC3)n(Cc3ccccc3)c2=O)c1	16	> 16	–	–	–	–
Cc1cc(C)cc(Cn2c(=O)cc(N=[N+]=[N-])n(Cc3ccccc3)c2=O)c1	–	–	–	45.9	67	685
Cc1cc(C)cc(Cn2c(=O)cc(N3CCOCC3)n(Cc3ccccc3)c2=O)c1	> 100	> 100	–	–	–	–
Cc1cc(C)cc(Cn2c(=O)cc(NC3CCCCC3)n(Cc3ccccc3)c2=O)c1	74	> 74	–	–	–	–
Cc1cn([C@H]2C[C@H](N=[N+]=[N-])[C@@H](CO)O2)c(=O)[nH]c1=O [ZIDOVUDINE]	> 100	0.04	> 2770	–	–	–
Cc1cc(C)cc(Cn2c(=O)cc(N)n(Cc3ccccn3)c2=O)c1	> 100	0.23	> 443	–	–	–
Cc1cc(C)cc(Cn2c(=O)cc(N)n(Cc3ccccc3)c2=O)c1	–	–	–	45.6	69	661
Cc1cc(C)cc(Cn2c(=O)cc(N)n(Cc3ccncc3)c2=O)c1	> 100	0.03	> 2860	–	–	–
Cc1ccnc2c1NC(=O)c1cccnc1N2C1CC1 [NEVIRAPINE]	–	–	–	–	–	> 1640
Cc1cc(C)cc(Cn2c(=O)cc(NCc3ccccc3)n(Cc3ccccc3)c2=O)c1	> 100	> 100	–	–	–	–
Cc1cc(C)cc(Cn2c(=O)cc(N=[N+]=[N-])n(Cc3ccncc3)c2=O)c1	59	0.05	1160	–	–	–
